Structures are written as SMILES.

The target in experiment [1] is T1, Toll-like receptor 2 (Homo sapiens, UniProt O60603). The experiment in a line: Antagonistic potency at TLR2 expressed in HEK293 cells. The format is functional, cell-based.
The target in experiment [2] is Toll-like receptor 4 (Homo sapiens, UniProt O00206). The experiment in a line: Antagonistic potency at human TLR4 expressed in HEK293 cells. The format is functional, cell-based.
For experiment [3], the target named is T1, Toll-like receptor 2. The experiment is described as follows: Antagonistic activity at TLR in human PBMC. The format is functional. The method, boiled down:
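PBMCs purified from heparinized blood of healthy human donors, seeded at 50,000 cells per well. Pam3CysSK4 (50 ng/ml) added together with compound at 30, 10, 3, 1, 0.3, 0.1 and 0.03 µM; 6 h at 37 °C. Supernatants collected by centrifugation, stored at -20 °C, TNFα measured by ELISA.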

T1 sequence (O60603 whole entry): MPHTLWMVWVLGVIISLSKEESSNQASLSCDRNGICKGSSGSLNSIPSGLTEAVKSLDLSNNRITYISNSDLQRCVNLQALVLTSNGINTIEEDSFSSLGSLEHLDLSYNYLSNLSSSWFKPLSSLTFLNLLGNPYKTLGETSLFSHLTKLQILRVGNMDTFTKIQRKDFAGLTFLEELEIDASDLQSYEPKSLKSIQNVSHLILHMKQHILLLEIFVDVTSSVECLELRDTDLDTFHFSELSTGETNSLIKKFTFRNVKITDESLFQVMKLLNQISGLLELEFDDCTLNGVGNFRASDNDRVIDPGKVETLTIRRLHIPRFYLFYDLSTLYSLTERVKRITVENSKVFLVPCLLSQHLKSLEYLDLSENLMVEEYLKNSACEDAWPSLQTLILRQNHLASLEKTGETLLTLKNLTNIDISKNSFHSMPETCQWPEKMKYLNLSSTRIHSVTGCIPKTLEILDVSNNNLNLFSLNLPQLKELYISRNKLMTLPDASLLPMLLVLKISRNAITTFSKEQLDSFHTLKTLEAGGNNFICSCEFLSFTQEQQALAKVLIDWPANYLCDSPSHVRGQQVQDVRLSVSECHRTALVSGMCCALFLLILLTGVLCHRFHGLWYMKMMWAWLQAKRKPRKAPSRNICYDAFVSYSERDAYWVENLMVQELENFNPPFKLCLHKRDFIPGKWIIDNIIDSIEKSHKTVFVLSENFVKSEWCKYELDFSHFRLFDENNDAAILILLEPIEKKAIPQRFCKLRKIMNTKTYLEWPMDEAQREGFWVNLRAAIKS
Sequence of Toll-like receptor 4 (O00206 whole entry): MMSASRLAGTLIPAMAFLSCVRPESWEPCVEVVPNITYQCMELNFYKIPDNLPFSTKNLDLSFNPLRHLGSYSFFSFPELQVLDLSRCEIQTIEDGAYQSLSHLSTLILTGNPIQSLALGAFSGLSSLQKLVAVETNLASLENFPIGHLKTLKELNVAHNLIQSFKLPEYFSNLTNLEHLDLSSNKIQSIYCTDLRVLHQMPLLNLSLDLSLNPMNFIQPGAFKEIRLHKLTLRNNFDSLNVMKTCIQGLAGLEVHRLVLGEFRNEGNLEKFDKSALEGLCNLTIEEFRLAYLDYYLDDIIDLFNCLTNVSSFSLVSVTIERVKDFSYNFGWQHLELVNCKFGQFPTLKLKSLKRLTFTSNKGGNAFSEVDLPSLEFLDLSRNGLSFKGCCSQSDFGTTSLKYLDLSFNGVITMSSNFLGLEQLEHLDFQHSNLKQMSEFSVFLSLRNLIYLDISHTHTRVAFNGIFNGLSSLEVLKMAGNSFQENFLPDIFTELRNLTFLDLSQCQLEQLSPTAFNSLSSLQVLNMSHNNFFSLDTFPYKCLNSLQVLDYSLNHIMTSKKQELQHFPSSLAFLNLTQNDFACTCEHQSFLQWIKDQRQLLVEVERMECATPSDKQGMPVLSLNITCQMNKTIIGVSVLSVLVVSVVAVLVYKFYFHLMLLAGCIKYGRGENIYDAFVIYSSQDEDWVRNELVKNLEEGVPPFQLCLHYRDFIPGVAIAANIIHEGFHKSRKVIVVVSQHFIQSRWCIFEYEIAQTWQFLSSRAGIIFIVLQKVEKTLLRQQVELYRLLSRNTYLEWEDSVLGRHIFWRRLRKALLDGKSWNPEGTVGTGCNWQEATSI

In experiment [1], `CCCCCCCCCCCCCC(=O)O[C@H](COCC[C@@H](CCCCCCC)OC(=O)CCCCCCCCCCC)COP(=O)(O)OCCNC(=O)C(Cc1ccc(O)cc1)C(=O)O` (some centres undefined) gave an IC50 of 1.25 µM. `CCCCCCCCCCCCCC(=O)N[C@@H](COCC[C@@H](CCCCCCC)OC(=O)CCCCCCCCCCC)COP(=O)(O)OCCNC(=O)C(Cc1ccc(O)cc1)C(=O)O` (some centres undefined): the results for the concentration for half-maximal inhibition (IC50) in experiment [1] and in experiment [2] were 22 µM and 250 nM, respectively. Take `CCCCCCCCCCCCCC(=O)N[C@H](COCC[C@@H](CCCCCCC)OC(=O)CCCCCCCCCCC)COP(=O)(O)OCCNC(=O)CCc1ccc(O)cc1`: the half-inhibitory concentration (IC50) in experiment [1] was determined as 2.15 µM. Take `CCCCCCCCCCCCCC(=O)N[C@H](COCC[C@H](CCCCCCC)OC(=O)CCCCCCCCCCC)COP(=O)(O)OCCNC(=O)C(Cc1ccc(O)cc1)C(=O)O` (some centres undefined): the figures for the IC50 in experiment [1] and in experiment [2] were 6.46 µM and 160 nM, respectively. With `CCCCCCCCCCCCCC(=O)N[C@@H](COCC[C@H](CCCCCCC)OC(=O)CCCCCCCCCCC)COP(=O)(O)OCCNC(=O)C(Cc1ccc(O)cc1)C(=O)O` (some centres undefined), the IC50 turned out to be 6.9 µM in experiment [1] and 80 nM in experiment [2]. Consider `CCCCCCCCCCCCCC(=O)N[C@@H](COP(=O)(O)OCCNC(=O)C(Cc1ccc(O)cc1)C(=O)O)C(=O)OCC[C@@H](CCCCCCC)OC(=O)CCCCCCCCCCC` (some centres undefined), for which, in experiment [1], inhibition was half-maximal at 0.95 µM (IC50). In experiment [1], `CCCCCCCCCCCCCC(=O)N[C@H](COCC[C@@H](CCCCCCC)NC(=O)CCCCCCCCCCC)COP(=O)(O)OCCNC(=O)C(Cc1ccc(O)cc1)C(=O)O` (some centres undefined) yielded a half-inhibitory concentration (IC50) of 5.2 µM. As for `CCCCCCCCCCCCCC(=O)N[C@H](COCC[C@@H](CCCCCCC)OC(=O)CCCCCCCCCCC)COP(=O)(O)OCCNC(=O)C(Cc1ccc(O)cc1)C(=O)O` (some centres undefined), the figures for the IC50 in experiment [1], in experiment [2] and in experiment [3] were 3.07 µM, 350 nM and 1600 nM, respectively.

For `CCCCCCCCCCCCCC(=O)N[C@@H](COP(=O)(O)OCCNC(=O)C(Cc1ccc(O)cc1)C(=O)O)C(=O)NCC[C@@H](CCCCCCC)OC(=O)CCCCCCCCCCC` (some centres undefined), the IC50 in experiment [1] turned out to be 0.9 µM.

For orientation: IC50 means the concentration at which inhibition is half-maximal.

These data come from ChEMBL document CHEMBL1141958, “Toll-like receptor 2 antagonists. Part 1: preliminary SAR investigation of novel synthetic phospholipids” (Bioorg Med Chem Lett, 2005).
